Experimental data from ChEMBL document CHEMBL4138223, “Structure-activity relationships for inhibitors of Pseudomonas aeruginosa exoenzyme S ADP-ribosyltransferase activity” (Eur J Med Chem, 2018).

molecular target: T1, Exoenzyme S (Pseudomonas aeruginosa, UniProt Q93SQ1); test: Inhibition of recombinant Pseudomonas aeruginosa PAK His6-tagged ExoS ADPRT domain expressed in Escherichia coli using human GST-fused vH-Ras as substrate measured over 30 mins in presence of 14.3.3beta and epsilonNAD+ by fluorescence assay; details: read-out: IC50
T1 sequence (Q93SQ1 whole entry): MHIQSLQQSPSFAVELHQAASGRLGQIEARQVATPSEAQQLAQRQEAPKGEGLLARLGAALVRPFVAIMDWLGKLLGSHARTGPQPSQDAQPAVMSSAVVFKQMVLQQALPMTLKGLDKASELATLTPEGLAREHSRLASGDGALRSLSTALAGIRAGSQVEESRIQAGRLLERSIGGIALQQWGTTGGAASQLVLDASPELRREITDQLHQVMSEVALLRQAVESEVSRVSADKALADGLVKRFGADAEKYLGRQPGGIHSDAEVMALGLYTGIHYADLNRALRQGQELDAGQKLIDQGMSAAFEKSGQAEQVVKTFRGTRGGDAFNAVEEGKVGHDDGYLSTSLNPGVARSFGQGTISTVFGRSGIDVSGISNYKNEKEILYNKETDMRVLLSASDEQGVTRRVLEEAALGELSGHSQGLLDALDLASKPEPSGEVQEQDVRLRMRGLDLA
In short: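 Recombinant ExoS ADPRT domain with 14-3-3 cofactor, Ras substrate and εNAD+. Read transfer of fluorescent εADP-ribose to Ras. Compounds tested at 8–10 concentrations in triplicate in three independent runs. IC50 by dose-response curve fitting.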

O=C(O)CCC(=O)Nc1sc2c(c1C(=O)O)CCCC2 was tested. Which IC50 did it give?
The IC50 was over 200 µM.

How did the IC50 turn out when O=c1[nH]c([C@@H]2C[C@H]2c2nn[nH]n2)nc2sc3c(c12)CCC3 (relative stereo) was run?
Its IC50 is 233 µM.

With O=C(O)c1ccc(-c2nc3ccccc3c(=O)[nH]2)o1 as the compound, how does the IC50 read?
The IC50 was 32 µM.

Which IC50 does the source give for O=C(O)[C@H](O)Cc1nc2sc3c(c2c(=O)[nH]1)CCC3 here?
Its IC50 is 191 µM.

Which IC50 does the source give for O=C(O)CCCc1nc2cccc(F)c2c(=O)[nH]1 here?
Its IC50 is 25 µM.

With O=C(O)CCc1nc2ccc3c(c2c(=O)[nH]1)CCC3 as the compound, how does the IC50 read?
The IC50 was 54 µM.

How did the IC50 turn out when O=C(O)CCc1nc2cc3c(cc2c(=O)[nH]1)CCC3 was run?
Its IC50 is 98 µM.

Which IC50 does the source give for Nc1nc(CCC(=O)O)nc2sc3c(c12)CCC3 here?
Its IC50 is over 200 µM.

Which IC50 does the source give for O=C(O)[C@@H](O)Cc1nc2sc3c(c2c(=O)[nH]1)CCC3 here?
Its IC50 is 55 µM.

For O=C(O)c1ccc(-c2nc3ccccc3c(=O)[nH]2)cc1, which IC50 is on record?
The IC50 was 30 µM.

How did the IC50 turn out when COC(=O)CCc1nc2sc3c(c2c(=O)[nH]1)CCC3 was run?
The IC50 was 116 µM.

For CS(=O)(=O)NC(=O)CCc1nc2sc3c(c2c(=O)[nH]1)CCCC3, which IC50 is on record?
The IC50 was 100 µM.

O=C(O)CCc1ncc(C2=CCCC2)c(=O)[nH]1 was tested. Which IC50 did it give?
The IC50 was 200 µM.

With O=C(O)CCCCc1nc2sc3c(c2c(=O)[nH]1)CCC3 as the compound, how does the IC50 read?
Its IC50 is 53 µM.

With O=C(O)CCCc1nc2cc(F)c(F)cc2c(=O)[nH]1 as the compound, how does the IC50 read?
The IC50 was 15 µM.

With O=C(O)CCc1nc2sc3c(c2c(=O)[nH]1)CCCC3 as the compound, how does the IC50 read?
Its IC50 is 55 µM.

O=C(O)CCC(=O)Nc1sc2c(c1C(=O)O)CCOC2 was tested. Which IC50 did it give?
Its IC50 is over 200 µM.

Which IC50 does the source give for O=C(O)C1CC1c1nc2sc3c(c2c(=O)[nH]1)CCC3 (stereo in doubt; form 1) here?
The IC50 was 6.9 µM.

How did the IC50 turn out when O=C(O)/C=C\c1nc2sc3c(c2c(=O)[nH]1)CCC3 was run?
Its IC50 is 15 µM.

For O=c1[nH]c(CCCO)nc2sc3c(c12)CCC3, which IC50 is on record?
Its IC50 is 52 µM.

Which IC50 does the source give for O=C(O)COCc1nc2sc3c(c2c(=O)[nH]1)CCC3 here?
Its IC50 is 72 µM.

With O=C(O)[C@H]1CCC[C@H]1c1nc2sc3c(c2c(=O)[nH]1)CCC3 as the compound, how does the IC50 read?
Its IC50 is 65 µM.

How did the IC50 turn out when O=C(O)[C@H]1C[C@H]1c1nc2sc3c(c2c(=O)[nH]1)CCC3 (racemic) was run?
Its IC50 is 190 µM.

Which IC50 does the source give for O=C(O)[C@H]1C[C@@H]1c1nc2sc3c(c2c(=O)[nH]1)CCC3 (racemic) here?
The IC50 was 10 µM.

Which IC50 does the source give for O=C(O)CCc1nc2sc3c(c2c(=O)[nH]1)CCC3 here?
Its IC50 is 19 to 20 µM.

O=C(O)CCc1nc2scc(-c3ccccc3)c2c(=O)[nH]1 was tested. Which IC50 did it give?
The IC50 was 56 µM.

Which IC50 does the source give for O=C(O)/C=C/c1nc2sc3c(c2c(=O)[nH]1)CCC3 here?
Its IC50 is 70 µM.

With O=C(O)CCCc1nc2ccccc2c(=O)[nH]1 as the compound, how does the IC50 read?
Its IC50 is 25 to 30 µM.

O=C1NC(C2CC2C(=O)O)Nc2sc3c(c21)CCC3 (racemic) was tested. Which IC50 did it give?
The IC50 was 138 µM.

O=C(O)c1ccccc1-c1nc2sc3c(c2c(=O)[nH]1)CCC3 was tested. Which IC50 did it give?
Its IC50 is 97 µM.

Which IC50 does the source give for O=C(O)C1CC1c1nc2sc3c(c2c(=O)[nH]1)CCC3 (stereo in doubt; form 2) here?
The IC50 was 39 µM.

same assay, conditions: read-out: pIC50 (converted)

O=C(O)[C@H]1C[C@@H]1c1nc2sc3c(c2c(=O)[nH]1)CCC3 (racemic) was tested. Which IC50 did it give?
Its IC50 is 11.2 µM.

O=C(O)CCc1nc2sc3c(c2c(=O)[nH]1)CCC3 was tested. Which IC50 did it give?
Its IC50 is 27.5 µM.

molecular target: T2, Exoenzyme S (Pseudomonas aeruginosa) (UniProt Q93SQ1); test: Inhibition of recombinant Pseudomonas aeruginosa PAK His6-tagged ExoS ADPRT domain expressed in Escherichia coli at 100 uM using human GST-fused vH-Ras as substrate measured over 30 mins in presence of 14.3.3beta and epsilonNAD+ by fluorescence assay relative to control; details: not given
T2 sequence (whole entry): T1 sequence (Q93SQ1 whole entry)

How did the inhibition turn out when O=C(O)CCCc1nc2cc3c(cc2c(=O)[nH]1)CCCC3 was run?
Its inhibition is 22%.

With O=C(O)CCc1nc2sc3c(c2c(=O)[nH]1)CCOC3 as the compound, how does the inhibition read?
The inhibition was under 60%.

For O=C(O)CCc1nc2ccc3c(c2c(=O)[nH]1)CCCC3, which inhibition is on record?
Its inhibition is 45%.

With COC(=O)CCc1nc(OC)c2c3c(sc2n1)CCC3 as the compound, how does the inhibition read?
The inhibition was 25%.

For O=C(O)/C=C/c1nc2ccccc2c(=O)[nH]1, which inhibition is on record?
Its inhibition is under 50%.

Which inhibition does the source give for O=C(O)CCCc1nc2ccc([N+](=O)[O-])cc2c(=O)[nH]1 here?
Its inhibition is 30%.

Which inhibition does the source give for O=C(O)CCc1nc2cc3c(cc2c(=O)[nH]1)CCCC3 here?
Its inhibition is 27%.

How did the inhibition turn out when O=C(O)c1ccccc1Cc1nc2sc3c(c2c(=O)[nH]1)CCC3 was run?
Its inhibition is 50%.

Which inhibition does the source give for COC(=O)CCc1nc(N)c2c3c(sc2n1)CCC3 here?
The inhibition was 12%.

With O=C(O)CCCCc1nc2ccccc2c(=O)[nH]1 as the compound, how does the inhibition read?
The inhibition was 69%.

How did the inhibition turn out when O=C(O)CCCc1nc2ccc3c(c2c(=O)[nH]1)CCC3 was run?
The inhibition was 60%.

COc1ccc2c(=O)[nH]c(CCCC(=O)O)nc2c1 was tested. Which inhibition did it give?
The inhibition was 20%.

For O=C(O)CCCc1nc2ccc3c(c2c(=O)[nH]1)CCCC3, which inhibition is on record?
Its inhibition is 30%.

Which inhibition does the source give for O=C(O)CCCc1nc2cc3c(cc2c(=O)[nH]1)CCC3 here?
Its inhibition is 50%.

Which inhibition does the source give for O=C(O)CCc1nc2sc3c(c2c(=O)[nH]1)CCCCC3 here?
Its inhibition is under 50%.

molecular target: T1, Exoenzyme S; test: Inhibition of Pseudomonas aeruginosa PAK secreted full length ExoS using human GST-fused vH-Ras as substrate preincubated for 10 mins followed by epsilonNAD+ addition measured at 30 mins in presence of 14.3.3beta and epsilonNAD+ by real-time fluorescent assay; details: read-out: IC50
In short: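 Induce ExoS secretion by growing P. aeruginosa PAK overnight at 37 °C in shaken LB. Dilute to OD600 0.001 in LB with 5 mM EGTA and 20 mM MgCl2, then shake 4 h at 37 °C. Add the culture to 500 nM 14-3-3b, vH-Ras and compound in triplicate (13 concentrations, 1% DMSO). Start with εNAD+. Use PAKΔexoS as negative control. Read fluorescence kinetically at 302/410; IC50 from linear-phase velocity (% control), two independent runs.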

Which IC50 does the source give for O=C(O)CCCc1nc2cccc(F)c2c(=O)[nH]1 here?
The IC50 was 7.67 µM.

For O=C(O)C1CC1c1nc2sc3c(c2c(=O)[nH]1)CCC3 (stereo in doubt; form 1), which IC50 is on record?
The IC50 was 1.32 µM.

O=C(O)/C=C\c1nc2sc3c(c2c(=O)[nH]1)CCC3 was tested. Which IC50 did it give?
Its IC50 is 3.51 µM.

With O=C(O)[C@H]1C[C@@H]1c1nc2sc3c(c2c(=O)[nH]1)CCC3 (racemic) as the compound, how does the IC50 read?
The IC50 was 2.36 µM.

For O=C(O)CCc1nc2sc3c(c2c(=O)[nH]1)CCC3, which IC50 is on record?
The IC50 was 6.93 µM.

For O=C(O)C1CC1c1nc2sc3c(c2c(=O)[nH]1)CCC3 (stereo in doubt; form 2), which IC50 is on record?
Its IC50 is 8.31 µM.

same assay, conditions: read-out: pIC50 (converted)

O=C(O)[C@H]1C[C@@H]1c1nc2sc3c(c2c(=O)[nH]1)CCC3 (racemic) was tested. Which IC50 did it give?
Its IC50 is 2.4 µM.
